For data set [1], the system named is THP-1. Description: Cytotoxicity against human THP-1 monocytes assessed as LDH release at 0.001 to 1000 nM incubated for 24 hrs in absence of LPS by LDH assay. The data set is classed as toxicity, cell-based. The following applies: thp-1, 24 h, 1 µM, dose 0.001-1000 nM. The essentials:
(§1)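 THP-1-Lucia monocytes (1 × 10⁵/well) exposed 24 h to compound without LPS (1 pM upward; 0.1% ethanol vehicle). Supernatant LDH absorbance at 490 nm with 690 nm background; 2% Triton X-100 lysis defined maximum release, untreated cells spontaneous release; expressed as % LDH release relative to LPS ± SEM, n = 3.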
For orientation: LDH leaks from cells whose membrane has failed.

Data set [2] has as its system Mus musculus. The data set can be described thus: Anti-inflammatory activity in C57BL/6J mouse model of carrageenan-induced paw edema assessed as reduction in paw swelling at 2 ug/kg, ip administered 30 mins prior to carrageenan injection. In kind it is functional, organism-based. The following applies: dose 2.0 µg/kg. The essentials:
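Male C57BL/6 mice dosed 30 min before intraplantar 50 μL 1% carrageenan (saline in contralateral paw); test compound 2 μg/kg ip, naproxen 50 mg/kg po. Paw thickness difference tracked over time (to 72 h) with a lever gauge as edema index; mean ± SEM, n = 3 mice/group.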
Background: The carrageenan paw model is a standard test of acute inflammation.

Data set [3] concerns THP-1. Description: Anti-inflammatory activity against human THP-1 monocytes assessed as reduction in LPS-induced IL-1beta release at 0.01 nM to 100 nM pretreated for 30 mins followed LPS stimulation and measured after 24 hrs by multiplex chemiluminescence detection method. In kind it is functional. The following applies: time 24.5 hrs. In a few lines:
(§2)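 THP-1-Lucia NF-κB monocytes (1 × 10⁵/well, 0.1% FBS medium) pretreated 30 min with compound (ethanol stock, final 0.1% ethanol vehicle), then 50 ng/mL LPS for 24 h.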

Data set [4] has as its target T1, Nuclear factor NF-kappa-B complex (Homo sapiens) (UniProt Q00653+P19838+Q04206). Description: Inhibition of LPS-induced NF-kappaB activation in human THP-1 monocytes expressing luciferase gene at 0.01 to 100 nM pretreated for 30 mins followed by LPS stimulation and measured after 24 hrs by bioluminescence analysis. The data set is classed as cell-based. The following applies: dose 0.01-100 nM, time 24.5 hr. In a few lines:
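Secreted luciferase in supernatant read with QUANTI-Luc by bioluminescence, normalized to BCA protein (lum/abs ratio, two replicates), expressed as % of LPS response; mean ± SEM, n = 3.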

The test system of data set [5] is THP-1. Description: Anti-inflammatory activity against human THP-1 monocytes assessed as reduction in LPS-induced IFNgamma release at 1 pM pretreated for 30 mins followed LPS stimulation and measured after 24 hrs by multiplex chemiluminescence detection method. The following applies: time 24.5 hrs. In kind it is functional, cell-based. The essentials: as §2
Data set [6] concerns the target T1, Nuclear factor NF-kappa-B complex (Homo sapiens). Description: Inhibition of TNFalpha-stimulated NF-kappaB activity (unknown origin) expressed in mouse primary smooth muscle cells at 1 nM pretreated for 30 mins followed by TNFalpha stimulation and incubated for 24 hrs by SEAP reporter gene assay. The data set is classed as cell-based. Particulars: THP-1, time 24.5 hrs. In a few lines:
(§3)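 Mouse primary vascular SMCs in DMEM with 25 mM glucose, serum-restricted (1% FBS) 24 h, transfected 24 h with pNF-κB-SEAP, pretreated 30 min, then TNF-α 1 ng/mL for 24 h; 0.1% ethanol vehicle. Secreted alkaline phosphatase measured in supernatant; fold change vs vehicle, mean ± SEM of 6–8 independent experiments.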
In general terms: In a reporter assay the amount or activity of a reporter protein is the signal.

In data set [7] the test system is THP-1. Description: Cytotoxicity against human THP-1 monocytes assessed as LDH release at 1 pM incubated for 24 hrs in absence of LPS by LDH assay. The following applies: thp-1, 24 h. The data set is classed as toxicity, cell-based. The essentials:
as §1

The test system of data set [8] is THP-1. Description: Anti-inflammatory activity against human THP-1 monocytes assessed as reduction in LPS-induced IFNgamma release pretreated for 30 mins followed LPS stimulation and measured after 24 hrs by multiplex chemiluminescence detection method. In kind it is functional, cell-based. In a few lines: as §2
The subject of data set [9] is THP-1. Description: Anti-inflammatory activity against human THP-1 monocytes assessed as reduction in LPS-induced IFNgamma release at 0.01 nM to 100 nM pretreated for 30 mins followed LPS stimulation and measured after 24 hrs by multiplex chemiluminescence detection method. In kind it is functional. Particulars: time 24.5 hrs. In a few lines: as §2
Data set [10] has as its system THP-1. The data set can be described thus: Induction of phagocytosis in human THP-1-MF0 macrophages at 100 nM pretreated for 30 mins followed by fluorescently labeled Escherichia coli derived bio-particles addition and measured after 2 hrs. In kind it is functional, cell-based. The following applies: time 2.5 hrs. In a few lines: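 THP-1 monocytes differentiated with 16 nM PMA 48 h plus 24 h rest; 1 × 10⁵ macrophages/well in 0.1% serum adhered 1.5 h, treated 30 min (1 fM–1 μM), medium replaced with fluorescent E. coli bioparticles for 2 h at 37 °C in dark; trypan blue quench 1 min; bottom-read fluorescence Ex480/Em520; fold change vs vehicle, n = 3.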

In data set [11] the test system is THP-1. The data set can be described thus: Anti-inflammatory activity against human THP-1 monocytes assessed as […] in LPS-induced IL-8 release at 1 nM by multiplex chemiluminescence detection method. In kind it is functional, cell-based. The essentials: as §2
Data set [12] deals with T1, Nuclear factor NF-kappa-B complex (Homo sapiens). Description: Inhibition of TNFalpha-stimulated NF-kappaB activity (unknown origin) expressed in mouse primary smooth muscle cells at 0.1 nM pretreated for 30 mins followed by TNFalpha stimulation and incubated for 24 hrs by SEAP reporter gene assay. The data set is classed as cell-based. Particulars: time 24.5 hrs. The essentials:
as §3

Another data set concerns HEK293. Description: Agonist activity at ALX/FPR2 receptor (unknown origin) expressed in HEK-293 cells assessed as increase in calcium flux at 0.01 to 100 nM by Fluo-4 staining based assay. The data set is classed as cell-based. The following applies: Homo sapiens, filed as agonist, dose 0.01-100 nM. In a few lines:
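HEK-293 cells stably double-transfected with ALX/FPR2 and Gαq (Geneticin 500 and Hygromycin 100 μg/mL selection); wild-type HEK-293 as specificity control. Cultured 18 h, loaded with Fluo-4 (37 °C, 1 h), compounds injected in-reader (10 pM–100 nM). Baseline-to-peak calcium fluorescence difference expressed as % of LXA₄ peak; ATP 1 μM and W-peptide 2 nM positive controls; n = 3 independent experiments.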

The species entered for data set [13] is Mus musculus. Description: Anti-inflammatory activity in zymosan-induced C57BL/6J mouse model of peritonitis assessed as change in polymorphonuclear cell count. The data set is classed as functional, organism-based. The essentials: (§4)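 Male C57BL/6J mice (9 weeks) given zymosan 1 mg/mouse ip (40 mg/kg); compound (2 or 6 μg/kg) or dexamethasone (1 mg/kg) ip 30 min before and 1 h after zymosan. Peritoneal lavage 24 h post-zymosan; cells counted with Turk's solution, stained Ly6G/F4/80/CD11b, PMN as Ly6G⁺ by flow cytometry; % of vehicle + zymosan maximal response; n = 5 mice/group, one-way ANOVA.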

The species entered for data set [14] is Mus musculus. The data set can be described thus: Anti-inflammatory activity in zymosan-induced C57BL/6J mouse model of peritonitis assessed as change in monocyte cell count. The data set is classed as functional, organism-based.
The subject of data set [15] is THP-1. Description: Cytotoxicity against human THP-1 monocytes assessed as LDH release at 1 uM incubated for 24 hrs in absence of LPS by LDH assay. In kind it is toxicity, cell-based. The following applies: thp-1, 24 h. In a few lines: as §1
For data set [16], the species on record is Mus musculus. The data set can be described thus: Anti-inflammatory activity in zymosan-induced C57BL/6J mouse model of peritonitis assessed as change in macrophage cell count. The data set is classed as functional, organism-based.
Data set [17] relates to THP-1. Description: Cytoprotection against LPS-stimulated human THP-1 monocytes toxicity assessed as reduction LDH release at 1 uM incubated for 24 hrs by LDH assay. In kind it is functional. In a few lines:
(§5)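 Supernatant LDH read at 490 nm minus 690 nm background; maximum release from 2% Triton X-100 lysis; expressed as % LDH release relative to LPS ± SEM, n = 3.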

The test system of data set [18] is Mus musculus. Description: Anti-inflammatory activity in zymosan-induced C57BL/6J mouse model of peritonitis assessed as reduced neutrophil influx at 11 mg/kg, ip treated 1 hr prior to zymosan administration (reference value: 100 %). The data set is classed as functional. The arrangement: scale not given: the % may be the effect or the level left.
The subject of data set [19] is Mus musculus. Description: Anti-inflammatory activity in zymosan-induced C57BL/6J mouse model of peritonitis assessed as maximal response at 1 mg/kg, ip treated 30 mins prior to zymosan administration and once again 1 hr after zymosan administration and measured 24 hrs post zymosan injection by flow cytometry analysis (reference value: 100 %). In kind it is functional. The following applies: time 24.5 hrs. In a few lines:
as §4

For data set [20], the system named is Mus musculus. Description: Anti-inflammatory activity in zymosan-induced C57BL/6J mouse model of peritonitis assessed as reduced neutrophil influx at 6 ug/kg, ip treated 30 mins prior to zymosan administration (reference value: 100 %). The arrangement: scale not given: the % may be the effect or the level left. Particulars: 0.5 h.
For data set [21], the system named is Mus musculus. Description: Anti-inflammatory activity in zymosan-induced C57BL/6J mouse model of peritonitis assessed as total number of polymorphonuclear cells at 6 ug/kg, ip treated 30 mins prior to zymosan administration and once again 1 hr after zymosan administration and measured 24 hrs post zymosan injection by flow cytometry analysis (reference value: 4.7 +/- 0.5 x10^6 /ml). In kind it is functional. The following applies: dose 6 µg/kg; time 24.5 hrs. In a few lines: as §4

Data set [22] deals with Mus musculus. The data set can be described thus: Anti-inflammatory activity in zymosan-induced C57BL/6J mouse model of peritonitis assessed as maximal response at 6 ug/kg, ip treated 30 mins prior to zymosan administration and once again 1 hr after zymosan administration and measured 24 hrs post zymosan injection by flow cytometry analysis (reference value: 100 %). In kind it is functional. The following applies: dose 6 µg/kg; time 24.5 hrs. The essentials: as §4

Data set [23] concerns THP-1. Description: Cytoprotection against LPS-stimulated human THP-1 monocytes toxicity assessed as fold reduction in LDH release at 0.001 to 1000 nM incubated for 24 hrs by LDH assay. In kind it is functional. Particulars: dose 0.001-1000 nM. In a few lines:
as §5

Active and inactive are the calls of the source. The rule behind the calls is not given here.

T1 sequence (P19838 whole entry, looked up): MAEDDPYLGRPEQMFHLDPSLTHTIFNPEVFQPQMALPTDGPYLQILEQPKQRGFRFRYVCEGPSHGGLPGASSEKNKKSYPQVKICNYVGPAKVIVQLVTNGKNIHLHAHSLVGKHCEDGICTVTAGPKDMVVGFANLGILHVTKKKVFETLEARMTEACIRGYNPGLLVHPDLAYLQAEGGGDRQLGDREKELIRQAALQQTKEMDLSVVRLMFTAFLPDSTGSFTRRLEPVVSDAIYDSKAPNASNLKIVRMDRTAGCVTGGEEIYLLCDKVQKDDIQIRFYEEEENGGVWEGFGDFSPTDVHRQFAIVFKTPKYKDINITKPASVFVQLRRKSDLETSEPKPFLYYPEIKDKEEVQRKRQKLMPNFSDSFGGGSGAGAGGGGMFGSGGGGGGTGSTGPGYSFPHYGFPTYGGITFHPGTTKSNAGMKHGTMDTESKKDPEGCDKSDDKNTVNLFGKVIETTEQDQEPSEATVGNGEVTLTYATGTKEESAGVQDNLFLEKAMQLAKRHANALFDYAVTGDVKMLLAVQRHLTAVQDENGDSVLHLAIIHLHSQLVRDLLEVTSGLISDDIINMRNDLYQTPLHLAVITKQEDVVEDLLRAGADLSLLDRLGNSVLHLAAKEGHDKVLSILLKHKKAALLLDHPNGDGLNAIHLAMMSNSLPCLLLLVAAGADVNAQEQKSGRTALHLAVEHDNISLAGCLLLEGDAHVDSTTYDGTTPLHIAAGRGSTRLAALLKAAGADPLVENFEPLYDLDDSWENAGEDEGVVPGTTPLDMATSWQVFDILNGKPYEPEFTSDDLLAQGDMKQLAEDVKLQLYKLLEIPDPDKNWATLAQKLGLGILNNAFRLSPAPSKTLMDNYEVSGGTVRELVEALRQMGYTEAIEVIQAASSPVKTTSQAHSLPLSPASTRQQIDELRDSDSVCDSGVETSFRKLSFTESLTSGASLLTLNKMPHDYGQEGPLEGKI
T1 sequence (Q00653 whole entry, looked up): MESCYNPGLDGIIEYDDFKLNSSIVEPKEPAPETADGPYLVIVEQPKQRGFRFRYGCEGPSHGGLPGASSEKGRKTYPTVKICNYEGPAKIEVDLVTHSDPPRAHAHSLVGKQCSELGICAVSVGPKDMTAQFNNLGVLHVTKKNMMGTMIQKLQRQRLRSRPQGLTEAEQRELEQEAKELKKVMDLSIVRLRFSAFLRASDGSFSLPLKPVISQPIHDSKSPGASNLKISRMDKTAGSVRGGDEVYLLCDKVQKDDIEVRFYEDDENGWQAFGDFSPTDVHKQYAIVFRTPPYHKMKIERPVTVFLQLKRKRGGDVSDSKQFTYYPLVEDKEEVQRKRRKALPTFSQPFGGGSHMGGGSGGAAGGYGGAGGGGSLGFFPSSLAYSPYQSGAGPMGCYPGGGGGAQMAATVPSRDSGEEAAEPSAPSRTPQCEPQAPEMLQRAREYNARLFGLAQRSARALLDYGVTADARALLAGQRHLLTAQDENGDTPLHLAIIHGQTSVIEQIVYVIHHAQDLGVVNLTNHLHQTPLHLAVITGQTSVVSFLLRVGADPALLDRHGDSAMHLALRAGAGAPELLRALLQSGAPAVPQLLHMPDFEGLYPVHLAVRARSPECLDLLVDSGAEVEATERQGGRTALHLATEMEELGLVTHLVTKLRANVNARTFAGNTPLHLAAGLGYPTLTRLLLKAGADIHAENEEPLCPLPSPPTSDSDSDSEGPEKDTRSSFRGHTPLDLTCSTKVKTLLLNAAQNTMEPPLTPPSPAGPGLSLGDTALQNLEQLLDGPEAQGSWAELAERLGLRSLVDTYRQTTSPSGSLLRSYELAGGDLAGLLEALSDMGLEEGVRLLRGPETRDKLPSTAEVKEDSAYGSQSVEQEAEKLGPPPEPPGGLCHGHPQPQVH
T1 sequence (Q04206 whole entry, looked up): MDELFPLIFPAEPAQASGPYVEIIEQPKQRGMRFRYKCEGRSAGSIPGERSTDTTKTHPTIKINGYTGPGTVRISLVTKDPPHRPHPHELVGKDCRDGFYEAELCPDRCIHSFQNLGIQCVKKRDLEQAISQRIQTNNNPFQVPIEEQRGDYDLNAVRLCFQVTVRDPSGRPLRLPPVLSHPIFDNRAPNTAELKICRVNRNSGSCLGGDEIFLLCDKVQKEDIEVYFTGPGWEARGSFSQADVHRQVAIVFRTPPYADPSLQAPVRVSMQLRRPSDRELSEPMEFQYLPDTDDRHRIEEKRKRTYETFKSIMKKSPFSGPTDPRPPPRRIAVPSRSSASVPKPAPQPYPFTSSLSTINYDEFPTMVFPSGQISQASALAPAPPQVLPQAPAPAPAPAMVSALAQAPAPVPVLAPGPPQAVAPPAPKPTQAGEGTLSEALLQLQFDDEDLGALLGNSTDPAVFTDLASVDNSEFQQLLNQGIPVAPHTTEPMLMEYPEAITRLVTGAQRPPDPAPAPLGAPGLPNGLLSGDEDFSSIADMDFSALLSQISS

Regarding `CCCCC[C@@H](O)c1nc2ccccc2nc1/C=C/[C@H]1OC(C)(C)O[C@H]1CCCC(=O)OC`, the Activity entry with THP-1 [1] is given as “Toxic”. For the same compound, the result in the data set on Mus musculus [2] was inactive.
Regarding `CCCCC[C@H](O)c1nc2ccccc2nc1/C=C/[C@@H](O)[C@@H](O)CCCC(=O)OC`, in the data set with THP-1 [3], the outcome was inactive. Further, the Imax in data set [4] turned out to be 25%.
For the compound `CCCCC[C@H](O)c1nc2ccccc2nc1/C=C/[C@H]1OC(C)(C)O[C@H]1CCCC(=O)OC`, the Activity result in the data set on THP-1 [1] is recorded as “Toxic”.
On to `CCCCC[C@@H](O)c1ccccc1/C=C/[C@@H](O)[C@@H](O)CCCC(=O)OC`, for which the outcome in the data set with THP-1 [5] was inactive. In addition, the inhibition result in data set [6] was “Active”. The Activity result in the data set on THP-1 [7] was “Non-Toxic”.
For orientation: IC50 means the concentration that inhibits the measured activity by half. With `CCC[C@H](O)c1nc2ccccc2nc1/C=C/[C@@H](O)[C@@H](O)CCCC(=O)OC`, the IC50 in the data set on THP-1 [8] stood at 1 pM. The Imax was determined as 30% in data set [4] and 85% with THP-1 [9].
Regarding `CCCCC[C@@H](O)c1c(/C=C/[C@@H](O)[C@@H](O)CCCC(=O)OC)nc(C)n1C`, the Activity result in the data set on THP-1 [7] is reported as “Non-Toxic”.
Consider `CCCCC[C@H](O)/C=C/C=C\C=C\C=C\[C@@H](O)[C@@H](O)CCCC(=O)O` [LIPOXIN A4], for which the result with THP-1 [10], with THP-1 [11] and in the data set on HEK293 was Active. Further, in data set [12], the inhibition result was “Active”. Also, in the data set on THP-1 [3], the Imax was 93%.
With `CCC[C@@H](O)c1nc2ccccc2nc1/C=C/[C@@H](O)[C@@H](O)CCCC(=O)OC`, the Activity entry in the data set on THP-1 [1] was “Non-Toxic”. For the same compound, the IC50 in the data set with THP-1 [8] was 1 pM. In addition, the figures for the Imax (in [4]; in the data set on THP-1 [9]) were 30% and 85%, respectively.
On to `C[C@@H]1C[C@H]2[C@@H]3CCC4=CC(=O)C=C[C@]4(C)[C@@]3(F)[C@@H](O)C[C@]2(C)[C@@]1(O)C(=O)CO` [DEXAMETHASONE], for which the outcome in the data set listed under Mus musculus [13], in the data set listed under Mus musculus [14], in the data set filed under Mus musculus [16] and with THP-1 [17] was inactive. Moreover, the Activity result in the data set with THP-1 [15] is reported as “Non-Toxic”; with Mus musculus [18], 33.5%; with Mus musculus [19], 51%.
As for `CCCCC[C@@H](O)c1nc2ccccc2nc1/C=C/[C@@H](O)[C@@H](O)CCCC(=O)OC`, the Activity with Mus musculus [20] was 22.5%; with Mus musculus [21] it was 3.2 10^6/ml; with THP-1 [1] it was “Non-Toxic”; in the data set on Mus musculus [22], 68%. In addition, the outcome in the data set filed under Mus musculus [13], in the data set listed under Mus musculus [14] and in the data set filed under Mus musculus [16] was inactive. Besides, the result in the data set on THP-1 [11] and in the data set with Mus musculus [2] was Active. Also, the “fold change (FC)” value in the data set on THP-1 [23] is reported as 1.3.
For `CCCCCCC[C@H](O)c1nc2ccccc2nc1/C=C/[C@@H](O)[C@@H](O)CCCC(=O)OC`, the Activity result in the data set with THP-1 [1] is recorded as “Non-Toxic”.

The values are drawn from ChEMBL document CHEMBL5038597 (J Med Chem, 2021).
